Reference: ChEMBL document CHEMBL2321678, “Incorporation of non-natural amino acids improves cell permeability and potency of specific inhibitors of proteasome trypsin-like sites” (J Med Chem, 2013)
Activity calls are given as the source filed them. The calls are words filed in the database; no cut-off is given here.

Assays:
Oryctolagus cuniculus = species on record: Oryctolagus cuniculus; assay: Selectivity ratio of IC50 for chymotrypsin-like activity of rabbit 26s proteasome beta 5 subunit to IC50 for trypsin-like activity of rabbit 26s proteasome beta 2 subunit
In short: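 Purified rabbit-muscle 26S proteasome (final 3 µg/mL) preincubated 30 min with a range of inhibitor concentrations. […] Amc release read continuously for 30 min (ex 380/em 460 nm). Slopes expressed as % of mock; IC50 by four-parameter least-squares fit.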

[1] = Inhibition of chymotrypsin-like activity of rabbit 26s proteasome beta 5 subunit assessed as hydrolysis of Suc-LLVY-amc fluorogenic substrate preincubated for 30 mins followed by substrate addition measured for 30 mins by fluorescence plate reader analysis; set-up: species or system Oryctolagus cuniculus
In short: (§1)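 Purified rabbit-muscle 26S proteasome (final 3 µg/mL) preincubated 30 min with a range of inhibitor concentrations. Slopes expressed as % of mock; IC50 by four-parameter least-squares fit.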

Homo sapiens = species on record: Homo sapiens; assay: Selectivity ratio of IC50 for chymotrypsin-like activity of human proteasome beta 5 subunit to IC50 for trypsin-like activity of human proteasome beta 2 subunit
[2] = Inhibition of trypsin-like activity of rabbit 26s proteasome beta 2 subunit assessed as hydrolysis of Ac-RLR-amc fluorogenic substrate preincubated for 30 mins followed by substrate addition measured for 30 mins by fluorescence plate reader analysis; set-up: species or system Oryctolagus cuniculus; in short: as §1
[3] = biological target: T1, Proteasome Macropain subunit MB1 (Homo sapiens, UniProt P28074); assay: Inhibition of chymotrypsin-like activity of proteasome beta 5 subunit in HEK-293T cell lysates using BODIPY-BODIPY-TMR-epoxomicin as probe after 1 hr by SDS-PAGE analysis
T1 sequence (P28074 whole entry): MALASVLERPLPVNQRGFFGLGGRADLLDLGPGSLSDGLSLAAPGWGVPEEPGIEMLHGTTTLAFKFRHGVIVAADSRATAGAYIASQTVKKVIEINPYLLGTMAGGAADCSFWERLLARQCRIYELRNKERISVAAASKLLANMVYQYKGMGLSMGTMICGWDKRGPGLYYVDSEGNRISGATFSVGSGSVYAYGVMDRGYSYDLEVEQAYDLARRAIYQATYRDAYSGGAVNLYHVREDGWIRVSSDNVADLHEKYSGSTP
In short: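 Then 1 h at 37 °C with BODIPY-TMR-Ahx3L3-vs or BODIPY-TMR-epoxomicin (0.5 µM). Three independent experiments; IC50 fitted.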

[4] = Inhibition of caspase-like activity of rabbit 26s proteasome beta 1 subunit assessed as hydrolysis of Acn-LPnLD-amc fluorogenic substrate preincubated for 30 mins followed by substrate addition measured for 30 mins by fluorescence plate reader analysis; set-up: species or system Oryctolagus cuniculus; in short: as §1
[5] = biological target: T2, Proteasome Macropain subunit MB1 (Homo sapiens) (UniProt P28074); assay: Inhibition of chymotrypsin-like activity of proteasome beta 5 subunit in HEK-293T cell lysates after 1 hr by SDS-PAGE analysis
T2 sequence (whole entry): T1 sequence (P28074 whole entry)
In short: (§2)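 Then 1 h at 37 °C with BODIPY-TMR-Ahx3L3-vs or BODIPY-TMR-epoxomicin (0.5 µM). Samples run on 12.5% SDS-PAGE; β2/β5 band fluorescence taken relative to mock. Three independent experiments; IC50 fitted.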

[6] = biological target: Proteasome Macropain subunit (Homo sapiens) (UniProt P49721); assay: Inhibition of trypsin-like activity of proteasome beta 2 subunit in HEK-293T cell lysates after 1 hr by SDS-PAGE analysis; in short: as §2
NCI-H929 [7] = assay: Inhibition of cathepsin in human NCI-H929 cells assessed as hydrolysis of Z-FR-amc fluorogenic substrate after 6 hrs; format: cell-based
In short: (§3)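 NCI-H929 cells treated 6 h, washed and permeabilized on ice with 0.05% digitonin in Tris pH 7.5 sucrose buffer. Cytosol removed by centrifugation, then the pellet lysed in Bis-Tris pH 5.5/CHAPS buffer. Protein-normalized extract added to 40 µM Z-FR-amc in phosphate pH 6.0, EDTA, DTT. Fluorescence read continuously for 30 min; rate from slopes.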

RPMI-8226 [8] = assay: Potentiation of NC-022-induced sensitization of human RPMI8226 cells to Carfilzomib assessed as cell viability at 10 uM after 48 hrs; format: functional, cell-based
RPMI-8226 [9] = assay: Sensitization of human RPMI8226 cells to Carfilzomib assessed as cell viability at 10 uM after 48 hrs; format: functional, cell-based
RPMI-8226 [10] = assay: Sensitization of human RPMI8226 cells to Carfilzomib assessed as cell viability at 27 uM after 47 hrs; format: functional, cell-based
RPMI-8226 [11] = assay: Sensitization of human RPMI8226 cells to Carfilzomib assessed as cell viability at 1 uM after 47 hrs; format: functional, cell-based
RPMI-8226 [12] = assay: Sensitization of human RPMI8226 cells to Bortezomib assessed as cell viability at 1 uM after 47 hrs; format: functional, cell-based
In short: (§4)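 RPMI-8226 grown in RPMI-1640 with 10% FBS, penicillin, streptomycin and plasmocin, 5% CO2. For sensitization, cells exposed to bortezomib for 1 h, then 47 h with the trypsin-site inhibitor (1 µM). Viability by Alamar Blue dye conversion; mean ± SEM of three biological replicates.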

RPMI-8226 [13] = assay: Cytotoxicity against human RPMI8226 cells; format: functional, cell-based; in short: as §4
Saccharomyces cerevisiae = assay: Inhibition of caspase-like activity of yeast 20s proteasome beta 1 subunit assessed as hydrolysis of […] fluorogenic substrate at 200 uM after 15 mins by fluorescence spectrophotometry
In short: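 Yeast 20S core particle (0.10 nM) preincubated 15 min with inhibitor, which stays present during the assay. Substrate ZLLE-amc for caspase-like sites, 250 µM, in 20 mM Tris, 0.01% SDS, pH 7.5. Hydrolysis monitored for 1 h at room temperature (ex 360/em 460 nm).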

NCI-H929 [14] = assay: Partial inhibition of cathepsin in human NCI-H929 cells assessed as hydrolysis of Z-FR-amc fluorogenic substrate after 6 hrs; format: cell-based; in short: as §3

Sequence of Proteasome Macropain subunit (Homo sapiens) (P49721 whole entry): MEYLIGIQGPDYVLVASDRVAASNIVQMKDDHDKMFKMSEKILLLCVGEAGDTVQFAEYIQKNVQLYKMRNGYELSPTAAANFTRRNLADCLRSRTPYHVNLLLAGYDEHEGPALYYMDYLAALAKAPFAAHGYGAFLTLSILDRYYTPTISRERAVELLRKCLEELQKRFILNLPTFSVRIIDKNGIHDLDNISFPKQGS

SMILES	Ratio IC50 (Oryctolagus cuniculus)	IC50 [1]	Ratio IC50 (Homo sapiens)	IC50 [2]	IC50 [3]	IC50 [4]	other results
CC(C)C[C@H](NC(=O)[C@H](Cc1ccc(CN)cc1)NC(=O)[C@H](Cc1ccccc1)N=[N+]=[N-])C(=O)N[C@H](/C=C/S(C)(=O)=O)Cc1ccc(N)cc1	59	190 nM	6.3	6.3 nM	630 nM	> 30 µM	
CC1=CC(C)=[N+]2C1=C(CCCCc1cn([C@@H](Cc3ccccc3)C(=O)N[C@@H](CC(C)C)C(=O)N[C@@H](CC(C)C)C(=O)N[C@H](/C=C/S(C)(=O)=O)Cc3ccc(CN)cc3)nn1)c1c(C)cc(C)n1[B-]2(F)F							inhibition [5]: Active; inhibition [6]: Active
Cc1c(O)cccc1C(=O)N[C@H](C(=O)N[C@@H](CO)C(=O)N[C@H](/C=C/S(C)(=O)=O)Cc1ccc(N)cc1)C(C)C	< 0.0067	200 nM		> 30000 nM		> 30 µM	
CC(C)C[C@H](NC(=O)[C@H](Cc1ccccc1)NC(=O)[C@H](Cc1ccccc1)N=[N+]=[N-])C(=O)N[C@H](/C=C/S(C)(=O)=O)Cc1ccccc1		1000 nM	0.04	> 30000 nM	110 nM	> 30 µM	
CC(=O)N[C@@H](CC(C)C)C(=O)N[C@@H](CC(C)C)C(=O)N[C@@H](CCCNC(=N)N)C(=O)[C@@]1(C)CO1		> 30000 nM		1000 nM		> 30 µM	
CC(C)C[C@H](NC(=O)[C@H](Cc1ccc(CN)cc1)NC(=O)[C@H](Cc1ccccc1)N=[N+]=[N-])C(=O)N[C@H](/C=C/S(C)(=O)=O)Cc1ccc(CN)cc1		8900 nM		6.6 nM			inhibition (NCI-H929 [7]): Active
CC(C)C[C@@H](/C=C/S(C)(=O)=O)NC(=O)[C@H](CC(C)C)NC(=O)[C@H](Cc1ccncc1)NC(=O)[C@H](Cc1ccccc1)N=[N+]=[N-]	0.00021	5 nM	0.029	24000 nM	160 nM	> 30 µM	
CC(C)C[C@H](NC(=O)[C@H](Cc1ccccc1)N=[N+]=[N-])C(=O)N[C@@H](CC(C)C)C(=O)N[C@@H](Cc1ccc(N)cc1)C(=O)[C@@]1(C)CO1	0.0056	10 nM		1800 nM		> 30 µM	
CC(C)C[C@H](NC(=O)[C@H](Cc1ccccc1)N=[N+]=[N-])C(=O)N[C@@H](CC(C)C)C(=O)N[C@H](/C=C/S(C)(=O)=O)CCCCN		22000 nM		740 nM		> 30 µM	
CC1=CC(C)=[N+]2C1=C(CCCCc1cn([C@@H](Cc3ccccc3)C(=O)N[C@@H](Cc3ccc(CN)cc3)C(=O)N[C@@H](CC(C)C)C(=O)N[C@H](/C=C/S(C)(=O)=O)Cc3ccc(CN)cc3)nn1)c1c(C)cc(C)n1[B-]2(F)F							inhibition [6]: inactive
CC(C)C[C@H](NC(=O)[C@H](Cc1ccccc1)N=[N+]=[N-])C(=O)N[C@@H](CC(C)C)C(=O)N[C@@H](Cc1ccc(CN)cc1)C(=O)[C@@]1(C)CO1		2700 nM		250 nM		11 µM	
CCOC(=O)[C@H]1O[C@@H]1C(=O)N[C@@H](CC(C)C)C(=O)NCCC(C)C							Activity (RPMI-8226 [8]): inactive; Activity (RPMI-8226 [9]): inactive
CC(C)C[C@H](NC(=O)[C@H](Cc1ccccc1)N=[N+]=[N-])C(=O)N[C@@H](CC(C)C)C(=O)N[C@H](/C=C/S(C)(=O)=O)Cc1ccc(CN)cc1							Activity (RPMI-8226 [10]): Active; Activity (RPMI-8226 [11]): Active; Activity (RPMI-8226 [12]): Active; Activity (RPMI-8226 [13]): inactive; inhibition (Saccharomyces cerevisiae): inactive; inhibition (NCI-H929 [14]): Active
CC(C)C[C@H](NC(=O)[C@H](Cc1ccc(CN)cc1)NC(=O)[C@H](Cc1ccccc1)N=[N+]=[N-])C(=O)N[C@H](/C=C/S(C)(=O)=O)Cc1ccncc1	9.1	410 nM	6.5	45 nM	2400 nM	> 30 µM	
CC(=O)N[C@@H](CCCNC(=N)N)C(=O)N[C@@H](CC(C)C)C(=O)N[C@@H](CCCNC(=N)N)C(=O)[C@@]1(C)CO1		> 30000 nM		80 nM		> 30 µM	
CC(C)C[C@H](NC(=O)[C@H](Cc1ccccc1)N=[N+]=[N-])C(=O)N[C@@H](CC(C)C)C(=O)N[C@H](/C=C/S(C)(=O)=O)Cc1ccc(N)cc1	0.36	40 nM	0.73	110 nM	1100 nM	23 µM	
CC(C)C[C@@H](/C=C/S(C)(=O)=O)NC(=O)[C@H](CC(C)C)NC(=O)[C@H](Cc1ccc(N)cc1)NC(=O)[C@H](Cc1ccccc1)N=[N+]=[N-]		< 4 nM	0.034	24000 nM	93 nM	> 30 µM	
CC(C)C[C@H](NC(=O)[C@H](Cc1ccccc1)N=[N+]=[N-])C(=O)N[C@@H](CC(C)C)C(=O)N[C@H](/C=C/S(C)(=O)=O)Cc1ccncc1		< 100 nM		420 nM	1500 nM	> 30 µM	
CC(C)C[C@@H](/C=C/S(C)(=O)=O)NC(=O)[C@H](CC(C)C)NC(=O)[C@H](Cc1ccc(CN)cc1)NC(=O)[C@H](Cc1ccccc1)N=[N+]=[N-]	0.057	10 nM	2.5	180 nM	480 nM		
CC(C)C[C@H](NC(=O)[C@H](Cc1ccc(N)cc1)NC(=O)[C@H](Cc1ccccc1)N=[N+]=[N-])C(=O)N[C@H](/C=C/S(C)(=O)=O)Cc1ccc(CN)cc1		3400 nM		30 nM		30 µM	inhibition (NCI-H929 [14]): Active
CC(C)C[C@H](NC(=O)[C@H](Cc1ccncc1)NC(=O)[C@H](Cc1ccccc1)N=[N+]=[N-])C(=O)N[C@H](/C=C/S(C)(=O)=O)Cc1ccc(CN)cc1				12 nM		30 µM	inhibition (NCI-H929 [7]): Active
